Laboratory results: ChEMBL document CHEMBL3352233, “N-[6-(4-butanoyl-5-methyl-1H-pyrazol-1-yl)pyridazin-3-yl]-5-chloro-1-[2-(4-methylpiperazin-1-yl)-2-oxoethyl]-1H-indole-3-carboxamide (SAR216471), a novel intravenous and oral, reversible, and directly acting P2Y12 antagonist” (J Med Chem, 2014)

Assays:
[1] = (§1) Metabolic stability in human liver microsomes assessed as compound metabolism after 20 mins incubation in presence of 1 mM NADPH; type: ADME; conditions: liver microsomes, read-out: Drug metabolism
How it was run: (§2)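 Hepatic microsomal fractions are incubated with compound for 20 min with 1 mM NADPH. Result is reported as % metabolized, i.e. 100 minus % unchanged compound.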

Liver microsome [2] = assay: (§3) Metabolic stability in rat liver microsomes assessed as compound metabolism after 20 mins incubation in presence of 1 mM NADPH; type: ADME; conditions: microsomes, 20 min; how it was run: as §2
Rattus norvegicus [3] = assay: Ex vivo inhibition of platelet aggregation in Sprague-Dawley rat at 10 mg/kg, po after 2 hrs; type: functional; conditions: for inhibition (INH): 10 mg/kg; for inhibition in vivo at 10 mg/kg: Rattus norvegicus, Sprague-Dawley, po, 2 h
How it was run: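 Male Sprague−Dawley rats (250−300 g), 6 per batch, are dosed by stomach tube at 10 mL/kg of a 1 mg/mL solution in 5% glucose water containing 5% Cremophor and 3% glycofurol. At 2 h, aortic blood is drawn into 3.8% citrate (1:9) under pentobarbital. PRP is prepared at 300g for 5 min. ADP aggregation is read as the 6-min absorbance AUC and expressed as % inhibition.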

Rattus norvegicus [4] = assay: Ex vivo inhibition of platelet aggregation in Sprague-Dawley rat at 10 mg/kg, po after 6 hrs; type: functional; conditions: for inhibition (INH): 10 mg/kg; for inhibition in vivo at 10 mg/kg: Rattus norvegicus, Sprague-Dawley, po, 6 h
How it was run: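 Time-course study in Sprague−Dawley rats after a 10 mg/kg oral dose in glucose/Cremophor/glycofurol vehicle. Aortic citrated blood is sampled at intervals over the hours after dosing. PRP is prepared at 300g for 5 min. ADP-induced aggregation is measured as the 6-min absorbance AUC and reported as % inhibition.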

P2Y purinoceptor 12 = P2Y purinoceptor 12 (Homo sapiens, UniProt Q9H244); assay: Displacement of [33P]2MeS-ADP from P2Y12 receptor (unknown origin) transfected in CHO cells after 30 mins by scintillation counting analysis; type: cell-based
How it was run: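 P2Y12-expressing CHO cells (35 × 10³/sample) in PBS with 1 mM EDTA and 0.2% BSA are exposed to compound for 30 min. [³³P]2-MeS-ADP (0.16 nM) is then added for 15 min at 20 °C, in triplicate. Filtration separates free from bound ligand, followed by scintillation counting. Nonspecific binding uses 1 mM unlabeled ADP. IC50 comes from a four-parameter logistic fit with asymptotes fixed at 0 and 100. n = 2.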

[5] = Permeability across human Caco2 cells; type: ADME, cell-based; conditions: for Papp: Caco-2, read-out: permeability; for permeability: Caco-2
How it was run: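 Permeation is measured across a Caco2 cell monolayer and reported in 10⁻⁷ cm·s⁻¹.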

[6] = as §3; type: ADME; conditions: liver microsomes, read-out: Drug metabolism; how it was run: as §2
[7] = Solubility in water at final pH; type: physicochemical
[8] = Metabolic stability in mouse liver microsomes assessed as compound metabolism after 20 mins incubation in presence of 1 mM NADPH; type: ADME; conditions: read-out: Drug metabolism
How it was run: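 Compound incubated with mouse hepatic microsomal fractions for 20 min with 1 mM NADPH. Read-out is % metabolism, meaning 100 minus % unchanged compound.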

Hepatocyte [9] = assay: Intrinsic metabolic clearance in human hepatocytes measured per 10^6 cells after 24 hrs; type: ADME, cell-based
How it was run: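 Human hepatocytes incubated with compound for 24 h to measure in vitro metabolism. Clearance reported in mL·h⁻¹·(10⁶ hepatocytes)⁻¹.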

Hepatocyte [10] = assay: Intrinsic metabolic clearance in human hepatocytes measured assessed as CYP3A4 contribution per 10^6 cells after 24 hrs; type: ADME, cell-based
Rattus norvegicus [11] = assay: Ex vivo inhibition of platelet aggregation in Sprague-Dawley rat at 1 mg/kg, iv after 30 mins; type: functional; conditions: 0.5 h
How it was run: (§4)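 Male Sprague−Dawley rats (250−300 g) receive compound iv. At 30 min, under pentobarbital anesthesia, blood is taken from the abdominal aorta into 3.8% citrate (1:9). PRP is prepared at 300g for 5 min. ADP-induced aggregation is measured, using the area under the absorbance curve over 6 min, and expressed as % inhibition.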

Rattus norvegicus [12] = assay: Ex vivo inhibition of platelet aggregation in Sprague-Dawley rat at 3 mg/kg, iv after 30 mins; type: functional; conditions: 0.5 h; how it was run: as §4
Rattus norvegicus [13] = assay: Ex vivo inhibition of platelet aggregation in Sprague-Dawley rat at 10 mg/kg, iv after 30 mins; type: functional; conditions: 0.5 h; how it was run: as §4
[14] = Solubility in water at pH 4.9; type: physicochemical
Liver microsome [15] = assay: as §1; type: ADME; conditions: microsomes, 20 min; how it was run: as §2
Rattus norvegicus [16] = assay: Ex vivo inhibition of platelet aggregation in po dosed Sprague-Dawley rat after 2 hrs; type: functional
How it was run: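 Oral gavage in male Sprague−Dawley rats (250−300 g, 6 per batch), vehicle 5% glucose water with 5% Cremophor and 3% glycofurol. Blood is collected 2 h after dosing from the abdominal aorta into 3.8% citrate under pentobarbital. PRP is prepared at 300g for 5 min. ADP-induced aggregation is quantified as the 6-min absorbance AUC, given as % inhibition.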

Rattus norvegicus [17] = assay: Toxicity in rat assessed as damaged organ at 30 mg/kg, po after 7 days; type: organism-based; set-up: dose 30 mg/kg, route oral; conditions: in vivo, 168 h
How it was run: (§5)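 Rats are dosed daily for 7 days, orally (30 and 100 mg/kg) or iv (3 and 10 mg/kg). Target organs are examined for damage. Plasma AUC(0−24) is compared between day 1 and day 7.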

Rattus norvegicus [18] = assay: Toxicity in rat assessed as damaged organ at 100 mg/kg, po after 7 days; type: organism-based; set-up: dose 100 mg/kg, route oral; conditions: in vivo, 168 h; how it was run: as §5
Rattus norvegicus [19] = assay: Toxicity in rat assessed as damaged organ at 3 mg/kg, iv after 7 days; type: organism-based; set-up: dose 3 mg/kg, route intravenous; conditions: in vivo, 168 h; how it was run: as §5
Rattus norvegicus [20] = assay: Toxicity in rat assessed as damaged organ at 10 mg/kg, iv after 7 days; type: organism-based; set-up: dose 10 mg/kg, route intravenous; conditions: in vivo, 168 h; how it was run: as §5
Canis familiaris [21] = assay: Toxicity in conscious telemetered mongrel dog assessed as hemodynamic effect at 100 mg/kg, po after 24 hrs; type: organism-based, Canis lupus familiaris; set-up: dose 100 mg/kg, route oral; conditions: in vivo
Canis familiaris [22] = assay: Toxicity in conscious telemetered mongrel dog assessed as electrocardiographic effect at 100 mg/kg, po after 24 hrs; type: organism-based, Canis lupus familiaris; set-up: dose 100 mg/kg, route oral; conditions: in vivo
Canis familiaris [23] = assay: Toxicity in conscious telemetered mongrel dog assessed as body temperature at 100 mg/kg, po after 24 hrs; type: organism-based, Canis lupus familiaris; set-up: dose 100 mg/kg, route oral; conditions: in vivo
[24] = Plasma concentration in conscious telemetered mongrel dog at 100 mg/kg, po after 4 hrs; type: ADME, organism-based, Canis lupus familiaris; set-up: dose 100 mg/kg, route oral
Rattus norvegicus [25] = assay: Ex vivo inhibition of platelet aggregation in Sprague-Dawley rat at 30 mg/kg, po after 2 hrs
Rattus norvegicus [26] = assay: Ex vivo inhibition of platelet aggregation in Sprague-Dawley rat at 0.1 mg/kg, iv after 5 mins
Rattus norvegicus [27] = assay: Ex vivo inhibition of platelet aggregation in Sprague-Dawley rat at 0.3 mg/kg, iv after 5 mins
Rattus norvegicus [28] = assay: Ratio of AUC (0 to 24 hrs) in rat dosed as 7 day repeated administration to AUC (0 to 24 hrs) in rat administered as single dose; conditions: in vivo

Sequence of P2Y purinoceptor 12 (Q9H244 whole entry): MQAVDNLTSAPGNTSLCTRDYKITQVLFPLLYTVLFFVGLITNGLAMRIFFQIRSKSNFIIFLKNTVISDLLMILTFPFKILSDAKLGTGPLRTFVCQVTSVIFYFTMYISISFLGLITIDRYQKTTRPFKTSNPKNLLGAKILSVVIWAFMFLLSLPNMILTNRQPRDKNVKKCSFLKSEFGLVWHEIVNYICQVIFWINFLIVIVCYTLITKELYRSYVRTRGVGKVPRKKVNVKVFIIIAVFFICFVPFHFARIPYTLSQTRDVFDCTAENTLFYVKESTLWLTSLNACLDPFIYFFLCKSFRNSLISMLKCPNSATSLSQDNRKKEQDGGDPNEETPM

| Structure (SMILES) | metabolised at 20 min [1] | Drug metabolism (Liver microsome [2]) | IC50 (P2Y purinoceptor 12) | Papp [5] | metabolised at 20 min [6] | metabolised at 20 min [8] | CLH (Hepatocyte [9]) | Activity (Hepatocyte [10]) | other results |
| --- | --- | --- | --- | --- | --- | --- | --- | --- | --- |
| CCCC(=O)c1cnn(-c2ccc(NC(=O)c3cn(CC(=O)N4CCN5CCN(C)C(=O)C5C4)c4ccc(Cl)cc34)cc2)c1C (racemic) | 50% | 40% | 8 nM | 3.6 ×10⁻⁶ cm/s |  |  |  |  | inhibition (INH) (Rattus norvegicus [3]): 80%; inhibition (INH) (Rattus norvegicus [4]): 39% |
| CCCC(=O)c1cnn(-c2ccc(NC(=O)c3cn(CC(=O)N(C)C)c4cc(C)c(C)cc34)cc2)c1C | 59% |  | 31 nM | 18.6 ×10⁻⁶ cm/s | 64% |  |  |  | solubility [7]: < 10 µg/mL |
| CCCC(=O)c1cnn(-c2ccc(NC(=O)c3cn(CC(=O)N4CCN(C)CC4)c4ccc(Cl)cc34)c(C#N)c2)c1C | 61% |  | 48 nM | 3.3 ×10⁻⁶ cm/s | 18% | 8% | 0.143 mL/h | 67% |  |
| CCCC(=O)c1cnn(-c2ccc(NC(=O)c3cn(CC(=O)N4CCN(C)CC4)c4ccc(Cl)cc34)cc2)c1C | 36% |  | 27 nM | 1.6 ×10⁻⁶ cm/s | 14% |  |  |  | inhibition in vivo at 10 mg/kg (Rattus norvegicus [3]): 50%; inhibition in vivo at 10 mg/kg (Rattus norvegicus [4]): 51%; inhibition in vivo at 1 mg/kg (Rattus norvegicus [11]): 53%; inhibition in vivo at 3 mg/kg (Rattus norvegicus [12]): 70%; inhibition in vivo at 10 mg/kg (Rattus norvegicus [13]): 86% |
| CCCC(=O)c1cnn(-c2ccc(NC(=O)c3cn(CC(=O)N4CCN(C)CC4)c4ccc(C)cc34)cc2)c1C.Cl | 39% |  | 31 nM | 4 ×10⁻⁶ cm/s | 41% |  |  |  | inhibition in vivo at 10 mg/kg (Rattus norvegicus [3]): 33%; solubility [14]: 760 µg/mL |
| CCCC(=O)c1cnn(-c2ccc(NC(=O)c3cn(CC(=O)N4CCN5CCN(C)C(=O)C5C4)c4ccc(Cl)cc34)cc2)c1C (single isomer, unassigned; 104) |  | 7% | 12 nM |  |  |  |  |  | Drug metabolism (Liver microsome [15]): 47%; inhibition (INH) (Rattus norvegicus [4]): 61%; permeability [5]: 28 ×10⁻⁷ cm/s |
| CCCC(=O)c1cnn(-c2ccc(NC(=O)c3cn(CC(=O)N4CCN5CCN(C)C(=O)C5C4)c4ccc(Cl)cc34)cc2)c1C (single isomer, unassigned; 103) |  | 23% | 7 nM |  |  |  |  |  | Drug metabolism (Liver microsome [15]): 52%; inhibition (INH) (Rattus norvegicus [3]): 46%; permeability [5]: 32 ×10⁻⁷ cm/s |
| CCCC(=O)c1cnn(-c2ccc(NC(=O)c3cn(CC(=O)N4CCN(C)CC4)c4ccc(Cl)cc34)nn2)c1C | 29% |  | 17 nM | 0.8 ×10⁻⁶ cm/s | 11% | 4% | 0.085 mL/h | 43% | inhibition in vivo at 10 mg/kg (Rattus norvegicus [4]): 74%; ED50 (Rattus norvegicus [16]): 2.75 mg/kg; inhibition (Rattus norvegicus [16]): Dose-dependent effect; inhibition in vivo at 1 mg/kg (Rattus norvegicus [11]): 75%; inhibition in vivo at 3 mg/kg (Rattus norvegicus [12]): 86%; inhibition in vivo at 10 mg/kg (Rattus norvegicus [13]): 92%; Activity (Rattus norvegicus [17]): Non-toxic; Activity (Rattus norvegicus [18]): Non-toxic; Activity (Rattus norvegicus [19]): Non-toxic; Activity (Rattus norvegicus [20]): Non-toxic; Activity (Canis familiaris [21]): Non-toxic; Activity (Canis familiaris [22]): Non-toxic; Activity (Canis familiaris [23]): Non-toxic; concentration at 4 h [24]: 4.2 µM; inhibition in vivo at 30 mg/kg (Rattus norvegicus [25]): 85%; inhibition in vivo at 0.1 mg/kg (Rattus norvegicus [26]): 37%; inhibition in vivo at 0.3 mg/kg (Rattus norvegicus [27]): 63%; Ratio (Rattus norvegicus [28]): 1.3 |
| CCCC(=O)c1cnn(C2CCN(NC(=O)c3cn(CC(=O)N4CCN(C)CC4)c4ccc(Cl)cc34)CC2)c1C | 59% |  | 7 nM | 0.1 ×10⁻⁶ cm/s | 13% | 3% | 0.05 mL/h | 35% | ED50 (Rattus norvegicus [16]): 0.95 mg/kg; inhibition (Rattus norvegicus [16]): Dose-dependent effect |
| CCCC(=O)c1cnn([C@H]2CC[C@H](NC(=O)c3cn(CC(=O)N4CCN(C)CC4)c4ccc(Cl)cc34)CC2)c1C | 73% |  | 40 nM | 0.1 ×10⁻⁶ cm/s | 32% | 11% | 0.171 mL/h | 64% |  |
